Results from ChEMBL document CHEMBL1144028, “Novel 2,3-dihydro-1,4-benzoxazines as potent and orally bioavailable inhibitors of tumor-driven angiogenesis” (J Med Chem, 2008).
≈ marks a conversion by molar mass, not a printed value.

Experiments:
HUVEC [1] = assay: Inhibition of FGF-induced proliferation of HUVEC cells; format: functional, cell-based; settings: Homo sapiens
Method in brief: (§1)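 Human umbilical vein endothelial cell proliferation driven by VEGF or by FGF; IC50 is the mean of two or more separate determinations, each in duplicate.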

HUVEC [2] = assay: Inhibition of VEGF-induced proliferation of HUVEC cells; format: functional, cell-based; settings: Homo sapiens; method in brief: as §1
[3] = biological target: Hepatocyte growth factor receptor (Homo sapiens, UniProt P08581); assay: Inhibition of c-Met
[4] = biological target: Tyrosine-protein kinase Lck (Homo sapiens, UniProt P06239); assay: Inhibition of Lck
[5] = biological target: Vascular endothelial growth factor receptor 2 (Homo sapiens, UniProt P35968); assay: Inhibition of KDR by HTRF assay
Method in brief: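 KDR read by homogeneous time-resolved fluorescence with a biotinylated gastrin substrate. IC50 is the mean of two or more separate determinations, each in duplicate.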

Angiopoietin-1 receptor = Angiopoietin-1 receptor (Homo sapiens, UniProt Q02763); assay: Inhibition of Tie2
[6] = Solubility in 0.01 N HCl; format: physicochemical
Method in brief: (§2)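 Equilibrium solubility measured in 0.01 N HCl, PBS (pH 7), and simulated intestinal fluid.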

[7] = Solubility in simulated intestinal fluid; format: physicochemical; method in brief: as §2
[8] = Solubility in PBS at pH 7; format: physicochemical; method in brief: as §2
[9] = Clearance in Sprague-Dawley rat at 0.5 mg/kg, iv; format: ADME, organism-based; set-up: dose 0.5 mg/kg, route intravenous; settings: in vivo
Method in brief: (§3)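 Male Sprague Dawley rats; single dose, 0.5 mg/kg iv or 2 mg/kg po; mean pharmacokinetic parameters reported.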

[10] = Half life in Sprague-Dawley rat at 0.5 mg/kg, iv; format: ADME, organism-based; set-up: dose 0.5 mg/kg, route intravenous; settings: in vivo; method in brief: as §3
[11] = Metabolic stability in human liver microsomes; format: ADME, Microsome; settings: read-out: Stability
Method in brief: (§4)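 In vitro stability on incubation with human or rat liver microsomal preparations.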

[12] = Volume of distribution at steady state in Sprague-Dawley rat at 0.5 mg/kg, iv; format: ADME, organism-based; set-up: dose 0.5 mg/kg, route intravenous; settings: in vivo, read-out: Vdss; method in brief: as §3
[13] = Metabolic stability in rat liver microsomes; format: ADME, Microsome; settings: read-out: Stability; method in brief: as §4
[14] = AUC in VEGF-soaked disk implanted Sprague-Dawley rat at […]; format: ADME, organism-based; set-up: dose 0.16 mg/kg; settings: plasma, read-out: ED50
[15] = AUC (0 to infinity) in Sprague-Dawley rat at 2 mg/kg, po; format: ADME, organism-based; set-up: time infinity, dose 2 mg/kg, route oral; settings: plasma; method in brief: as §3
[16] = Cmax in Sprague-Dawley rat at 2 mg/kg, po; format: ADME, organism-based; set-up: dose 2 mg/kg, route oral; settings: in vivo; method in brief: as §3
[17] = Oral bioavailability in Sprague-Dawley rat at 2 mg/kg, po; format: ADME, organism-based; settings: in vivo; method in brief: as §3
[18] = Cmax in VEGF-soaked disk implanted Sprague-Dawley rat at […]; format: ADME, organism-based; set-up: dose 0.16 mg/kg; settings: in vivo, read-out: ED50
[19] = Tmax in Sprague-Dawley rat at 2 mg/kg, po; format: ADME, organism-based; set-up: dose 2 mg/kg, route oral; settings: in vivo; method in brief: as §3
[20] = 0.01 N HCl, read-out: Solubility
[21] = simulated intestinal fluid, read-out: Solubility

Sequence of Angiopoietin-1 receptor (Q02763 whole entry): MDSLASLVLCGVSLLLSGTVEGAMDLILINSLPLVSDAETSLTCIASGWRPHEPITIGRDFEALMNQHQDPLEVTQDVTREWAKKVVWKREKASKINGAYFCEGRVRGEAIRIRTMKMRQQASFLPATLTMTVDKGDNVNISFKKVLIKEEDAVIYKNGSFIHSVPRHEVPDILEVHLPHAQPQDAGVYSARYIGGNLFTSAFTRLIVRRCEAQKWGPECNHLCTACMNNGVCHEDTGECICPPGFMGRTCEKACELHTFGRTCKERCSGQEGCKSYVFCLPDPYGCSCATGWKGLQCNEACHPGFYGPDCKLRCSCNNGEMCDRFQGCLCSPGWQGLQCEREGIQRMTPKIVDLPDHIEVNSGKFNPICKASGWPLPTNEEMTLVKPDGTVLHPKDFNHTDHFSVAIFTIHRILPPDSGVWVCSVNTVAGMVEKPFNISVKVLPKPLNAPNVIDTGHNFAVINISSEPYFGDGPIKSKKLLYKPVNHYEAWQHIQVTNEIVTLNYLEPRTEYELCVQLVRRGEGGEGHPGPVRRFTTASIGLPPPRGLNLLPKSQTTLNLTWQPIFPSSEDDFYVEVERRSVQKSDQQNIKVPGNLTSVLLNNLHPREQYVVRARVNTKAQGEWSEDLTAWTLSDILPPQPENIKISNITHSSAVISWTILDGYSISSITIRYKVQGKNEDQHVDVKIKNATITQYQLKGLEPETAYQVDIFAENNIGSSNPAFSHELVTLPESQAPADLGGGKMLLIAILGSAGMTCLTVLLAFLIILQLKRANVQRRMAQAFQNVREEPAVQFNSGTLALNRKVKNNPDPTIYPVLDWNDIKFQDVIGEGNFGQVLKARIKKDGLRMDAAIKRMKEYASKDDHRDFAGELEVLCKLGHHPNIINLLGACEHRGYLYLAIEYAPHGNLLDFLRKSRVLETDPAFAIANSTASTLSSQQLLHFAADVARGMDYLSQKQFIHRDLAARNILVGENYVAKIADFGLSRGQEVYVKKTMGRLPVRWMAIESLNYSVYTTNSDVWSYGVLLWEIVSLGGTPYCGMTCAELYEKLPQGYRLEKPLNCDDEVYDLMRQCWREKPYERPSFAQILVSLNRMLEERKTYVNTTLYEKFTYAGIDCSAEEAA
Sequence of Hepatocyte growth factor receptor (P08581 whole entry): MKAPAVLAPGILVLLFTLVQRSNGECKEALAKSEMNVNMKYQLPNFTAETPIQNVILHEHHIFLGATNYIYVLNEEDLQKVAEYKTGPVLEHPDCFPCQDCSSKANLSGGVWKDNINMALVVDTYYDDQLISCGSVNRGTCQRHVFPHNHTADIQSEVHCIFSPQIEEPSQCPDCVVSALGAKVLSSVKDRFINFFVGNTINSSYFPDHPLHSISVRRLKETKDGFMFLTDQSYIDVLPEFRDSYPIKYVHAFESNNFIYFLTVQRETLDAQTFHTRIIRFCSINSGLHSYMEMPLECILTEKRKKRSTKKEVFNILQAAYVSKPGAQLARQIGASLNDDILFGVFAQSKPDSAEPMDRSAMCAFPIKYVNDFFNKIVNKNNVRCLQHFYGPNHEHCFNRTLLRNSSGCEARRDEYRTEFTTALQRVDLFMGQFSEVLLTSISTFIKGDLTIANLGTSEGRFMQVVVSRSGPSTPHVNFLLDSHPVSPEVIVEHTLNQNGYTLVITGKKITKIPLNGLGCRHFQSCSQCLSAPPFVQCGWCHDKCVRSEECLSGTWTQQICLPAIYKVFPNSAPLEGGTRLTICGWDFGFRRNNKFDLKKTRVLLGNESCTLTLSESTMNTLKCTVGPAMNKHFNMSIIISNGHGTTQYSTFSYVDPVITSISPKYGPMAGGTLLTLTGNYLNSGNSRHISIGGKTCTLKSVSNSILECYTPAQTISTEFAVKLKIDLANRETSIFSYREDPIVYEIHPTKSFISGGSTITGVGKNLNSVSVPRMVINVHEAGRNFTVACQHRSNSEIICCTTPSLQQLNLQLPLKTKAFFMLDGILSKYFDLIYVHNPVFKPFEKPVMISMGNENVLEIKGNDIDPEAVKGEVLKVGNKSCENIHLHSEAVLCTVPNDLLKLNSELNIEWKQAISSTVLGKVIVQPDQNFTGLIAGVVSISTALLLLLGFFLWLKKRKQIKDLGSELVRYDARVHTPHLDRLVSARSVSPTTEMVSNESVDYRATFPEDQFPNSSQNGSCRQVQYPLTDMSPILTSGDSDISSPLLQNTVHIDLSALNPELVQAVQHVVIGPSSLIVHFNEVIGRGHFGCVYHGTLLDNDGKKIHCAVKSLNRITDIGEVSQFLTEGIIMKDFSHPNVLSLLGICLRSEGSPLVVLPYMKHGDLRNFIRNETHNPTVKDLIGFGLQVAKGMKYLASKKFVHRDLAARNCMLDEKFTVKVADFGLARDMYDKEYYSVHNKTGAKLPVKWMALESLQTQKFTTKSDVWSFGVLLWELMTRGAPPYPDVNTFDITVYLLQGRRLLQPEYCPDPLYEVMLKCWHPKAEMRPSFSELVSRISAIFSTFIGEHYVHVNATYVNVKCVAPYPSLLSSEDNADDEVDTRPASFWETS
Sequence of Vascular endothelial growth factor receptor 2 (P35968 whole entry): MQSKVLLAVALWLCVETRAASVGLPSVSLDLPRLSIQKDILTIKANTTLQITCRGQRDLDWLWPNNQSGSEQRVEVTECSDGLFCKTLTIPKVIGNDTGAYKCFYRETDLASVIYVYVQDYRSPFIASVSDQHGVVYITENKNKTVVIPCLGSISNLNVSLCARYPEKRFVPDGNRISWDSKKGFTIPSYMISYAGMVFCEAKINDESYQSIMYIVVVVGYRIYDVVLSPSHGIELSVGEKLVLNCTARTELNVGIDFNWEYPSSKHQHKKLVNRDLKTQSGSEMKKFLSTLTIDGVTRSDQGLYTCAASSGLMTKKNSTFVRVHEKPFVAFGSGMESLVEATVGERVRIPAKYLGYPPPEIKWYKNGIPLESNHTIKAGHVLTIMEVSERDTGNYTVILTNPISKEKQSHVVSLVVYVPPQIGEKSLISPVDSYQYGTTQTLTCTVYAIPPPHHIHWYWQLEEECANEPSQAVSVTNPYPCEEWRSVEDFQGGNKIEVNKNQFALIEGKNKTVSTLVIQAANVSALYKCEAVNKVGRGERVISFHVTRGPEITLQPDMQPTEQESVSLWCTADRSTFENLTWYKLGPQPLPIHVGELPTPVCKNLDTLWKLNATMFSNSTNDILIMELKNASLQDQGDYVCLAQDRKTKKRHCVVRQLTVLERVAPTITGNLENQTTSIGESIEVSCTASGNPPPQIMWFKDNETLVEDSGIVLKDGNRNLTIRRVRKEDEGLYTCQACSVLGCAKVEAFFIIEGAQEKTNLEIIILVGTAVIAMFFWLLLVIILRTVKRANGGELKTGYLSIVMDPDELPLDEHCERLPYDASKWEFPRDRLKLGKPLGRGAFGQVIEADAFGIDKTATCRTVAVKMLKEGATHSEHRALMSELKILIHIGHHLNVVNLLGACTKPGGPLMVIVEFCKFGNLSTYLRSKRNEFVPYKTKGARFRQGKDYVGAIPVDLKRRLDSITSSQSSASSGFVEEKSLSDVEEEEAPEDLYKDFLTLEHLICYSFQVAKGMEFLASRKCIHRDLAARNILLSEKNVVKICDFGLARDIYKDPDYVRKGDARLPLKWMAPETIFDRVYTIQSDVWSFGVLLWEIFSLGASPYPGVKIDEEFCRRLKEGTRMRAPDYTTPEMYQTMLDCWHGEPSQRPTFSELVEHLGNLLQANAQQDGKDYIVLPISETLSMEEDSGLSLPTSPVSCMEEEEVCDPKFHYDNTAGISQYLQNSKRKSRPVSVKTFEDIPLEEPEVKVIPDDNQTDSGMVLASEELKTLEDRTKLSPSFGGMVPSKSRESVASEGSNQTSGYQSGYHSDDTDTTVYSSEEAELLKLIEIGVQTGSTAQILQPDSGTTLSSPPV
Sequence of Tyrosine-protein kinase Lck (P06239 whole entry): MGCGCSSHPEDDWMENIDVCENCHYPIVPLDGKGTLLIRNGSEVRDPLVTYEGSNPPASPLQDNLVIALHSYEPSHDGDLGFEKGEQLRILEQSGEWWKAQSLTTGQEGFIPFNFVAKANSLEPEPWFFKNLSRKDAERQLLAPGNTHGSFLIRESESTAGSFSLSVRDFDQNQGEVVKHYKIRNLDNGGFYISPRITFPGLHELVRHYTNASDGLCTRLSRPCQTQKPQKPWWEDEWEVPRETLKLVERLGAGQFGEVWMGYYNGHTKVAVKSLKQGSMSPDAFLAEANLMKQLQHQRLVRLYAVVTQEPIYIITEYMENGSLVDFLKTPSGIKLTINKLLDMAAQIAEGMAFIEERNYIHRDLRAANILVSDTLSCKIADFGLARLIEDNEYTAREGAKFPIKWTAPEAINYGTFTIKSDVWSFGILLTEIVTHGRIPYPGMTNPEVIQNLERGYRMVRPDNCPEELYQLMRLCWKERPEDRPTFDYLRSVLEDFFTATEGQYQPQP

| Compound | IC50 (HUVEC [1]) [nM] | IC50 (HUVEC [2]) [nM] | IC50 [3] [nM] | IC50 [4] [nM] | IC50 [5] [nM] | IC50 (Angiopoietin-1 receptor) [nM] | solubility [6, 20] [µg/mL] | solubility [7, 21] [µg/mL] | solubility [8] [µg/mL] | also measured |
| --- | --- | --- | --- | --- | --- | --- | --- | --- | --- | --- |
| COc1cc2nccc(Oc3ccc4c(c3)OCCN4C(=O)Nc3cccc(C)c3)c2cc1OC | 190 | 0.6 | 350 |  |  |  |  |  |  |  |
| COc1cc2nccc(Oc3ccc4c(c3)OCCN4C(=O)Nc3ccccc3C)c2cc1OC | 910 | 45 | 410 | 27 | 1 | 1600 |  |  |  |  |
| COc1cc2nccc(Oc3ccc4c(C(=O)Nc5cccc(Cl)c5)cccc4c3)c2cc1OC |  |  |  |  |  |  | 9.5 (≈ 19.6 µM) | 36 (≈ 74.2 µM) | < 1 |  |
| COc1cc2nccc(Oc3ccc4c(c3)OCCN4C(=O)NCc3ccc(C)cc3)c2cc1OC | 1100 | 360 | 500 | 150 | 26 | 1500 |  |  |  |  |
| COc1cc2nccc(Oc3ccc4c(c3)OCCN4C(=O)N[C@@H](C)c3ccccc3)c2cc1OC | 300 | 3 | 460 | 18 | 1 | 260 |  |  |  | clearance [9]: 16.3 mL/min/kg; half-life [10]: 2.3 h; microsomal CLint [11]: 543 µL/min/mg; Vd [12]: 1.4 L/kg; microsomal CLint [13]: 188 µL/min/mg |
| COc1cc2nccc(Oc3ccc4c(c3)OCCN4C(=O)NC(C)C)c2cc1OC | 1100 | 52 | 1200 | 1000 | 40 | > 4000 | > 200 | 14 (≈ 33.1 µM) | 3 (≈ 7.08 µM) |  |
| COc1cc2nccc(Oc3ccc4c(c3)OCCN4C(=O)Nc3ccc(Cl)cc3)c2cc1OC |  |  |  |  |  |  |  |  |  | AUC [14]: 2.8 µM·h; solubility ([6]; buffer): 28 µg/mL (≈ 56.9 µM); AUC(0-inf) [15]: 7900 ng·h/mL; clearance [9]: 4 mL/min/kg; Cmax [16]: 810 ng/mL; half-life [10]: 6.4 h; solubility ([7]; simulated gi fluid): 33 µg/mL (≈ 67.1 µM); bioavailability [17]: 95%; Cmax [18]: 180 nM; microsomal CLint [11]: < 14 µL/min/mg; Vd [12]: 1.8 L/kg; microsomal CLint [13]: 44 µL/min/mg; Tmax [19]: 3.3 h |
| COc1cc2nccc(Oc3ccc4c(c3)OCCN4C(=O)Nc3ccccc3Cl)c2cc1OC | 230 | 73 | 290 | 2200 | 19 | 2200 |  |  |  |  |
| CNC(=O)c1cccc2cc(Oc3ccnc4cc(OC)c(OC)cc34)ccc12 |  |  |  |  |  |  | > 200 | 3 (≈ 7.72 µM) | 1.4 (≈ 3.6 µM) |  |
| O=C(Nc1ccc(Cl)cc1)N1CCOc2cc(Oc3ncnc4[nH]ccc34)ccc21 | > 1000 | 230 | > 4000 | > 4000 | 77 | > 4000 |  |  |  |  |
| COc1cc2nccc(Oc3ccc4c(c3)OCCN4C(=O)Nc3ccc(C)cc3)c2cc1C(N)=O | 300 | 1 | 260 | 19 | 0.5 | 430 |  |  |  | AUC(0-inf) [15]: 650 ng·h/mL; clearance [9]: 14.3 mL/min/kg; Cmax [16]: 160 ng/mL; half-life [10]: 1.6 h; bioavailability [17]: 28%; microsomal CLint [11]: 62 µL/min/mg; Vd [12]: 1.4 L/kg; microsomal CLint [13]: 96 µL/min/mg; Tmax [19]: 2.3 h |
| CNC(=O)c1cc(Oc2ccc3c(c2)OCCN3C(=O)Nc2ccc(Cl)cc2)ccn1 | > 1000 | > 1000 | > 4000 | > 4000 | 95 | > 4000 |  |  |  |  |
| Cc1ccc(NC(=O)N2CCOc3cc(Oc4ncnc5[nH]ccc45)ccc32)cc1 | > 1000 | 230 | > 4000 | > 4000 | 26 | > 4000 |  |  |  |  |
| CNC(=O)N1CCOc2cc(Oc3ccnc4cc(OC)c(OC)cc34)ccc21 | 370 | 100 | > 4000 | 2400 | 40 | > 4000 | > 200 | 130 (≈ 329 µM) | 46 (≈ 116 µM) |  |
| CNC(=O)c1cc(Oc2ccc3c(c2)OCCN3C(=O)Nc2ccc(C)cc2)ccn1 | > 1000 | > 1000 | > 4000 | > 4000 | 62 | > 4000 |  |  |  |  |
| COc1cc2nccc(Oc3ccc4c(c3)OCCN4C(=O)Nc3ccc(F)cc3)c2cc1OC | 300 | 2 | 1100 | 90 | 3 | 1500 | > 200 | 41 (≈ 86.2 µM) | 3.3 (≈ 6.94 µM) | AUC(0-inf) [15]: 2600 ng·h/mL; clearance [9]: 13.7 mL/min/kg; Cmax [16]: 410 ng/mL; half-life [10]: 3 h; bioavailability [17]: 81%; microsomal CLint [11]: 17 µL/min/mg; Vd [12]: 2.1 L/kg; microsomal CLint [13]: 74 µL/min/mg; Tmax [19]: 2.7 h |
| COc1cc2nccc(Oc3ccc4c(c3)OCCN4C(=O)NCc3ccccc3)c2cc1OC | > 1100 | 237 | 1600 | 500 | 53 | > 4000 |  |  |  |  |
| CCNC(=O)N1CCOc2cc(Oc3ccnc4cc(OC)c(OC)cc34)ccc21 | 780 | 23 | 1400 | 1500 | 1 | > 4000 |  |  |  |  |
| COc1cc2nccc(Oc3ccc4c(c3)OCCN4C(=O)Nc3cccc(Cl)c3)c2cc1OC | 220 | 0.4 | 230 | 4 | 1 | 9 | 120 (≈ 244 µM) | 28 (≈ 56.9 µM) | < 1 |  |
| COc1cc2nccc(Oc3ccc4c(c3)OCCN4C(N)=O)c2cc1OC | 1100 | 280 | > 4000 | > 4000 | 58 | > 4000 |  |  |  |  |
| COc1cc2nccc(Oc3ccc4c(C(=O)NC(C)C)cccc4c3)c2cc1OC |  |  |  |  |  |  | > 200 | 5.6 (≈ 13.4 µM) | < 1 |  |
| COc1cc2nccc(Oc3ccc4c(c3)OCCN4C(=O)Nc3ccc(Cl)cc3)c2cc1C(N)=O | 290 | 1 | 160 | 21 | 0.6 | 290 |  |  |  | AUC(0-inf) [15]: 4500 ng·h/mL; clearance [9]: 3.17 mL/min/kg; Cmax [16]: 820 ng/mL; half-life [10]: 2.6 h; bioavailability [17]: 46%; microsomal CLint [11]: 48 µL/min/mg; Vd [12]: 0.5 L/kg; microsomal CLint [13]: 25 µL/min/mg; Tmax [19]: 2.3 h |
| COc1cc2nccc(Oc3ccc4c(c3)OCCN4C(=O)N[C@H](C)c3ccccc3)c2cc1OC | 1100 | 250 | 210 | 78 | 40 | > 4000 |  |  |  |  |
| COc1cc2nccc(Oc3ccc4c(C(=O)Nc5ccc(F)cc5)cccc4c3)c2cc1OC |  |  |  |  |  |  | 67 (≈ 143 µM) | 1.3 (≈ 2.77 µM) | < 1 |  |
| COc1cc2nccc(Oc3ccc4c(C(=O)Nc5ccc(C)cc5)cccc4c3)c2cc1OC |  |  |  |  |  |  | > 200 | 9.4 (≈ 20.2 µM) | < 1 |  |
| COc1cc2nccc(Oc3ccc4c(c3)OCCN4C(=O)Nc3ccc(C)cc3)c2cc1OC | 280 | 3 | 370 | 63 | 0.2 | 1000 | > 200 | 22 (≈ 46.7 µM) | < 1 | AUC(0-inf) [15]: 1300 ng·h/mL; clearance [9]: 12 mL/min/kg; Cmax [16]: 300 ng/mL; half-life [10]: 4.4 h; bioavailability [17]: 47%; microsomal CLint [11]: 31 µL/min/mg; Vd [12]: 2.8 L/kg; microsomal CLint [13]: 104 µL/min/mg; Tmax [19]: 1 h |
| COc1cc2nccc(Oc3ccc4c(c3)OCCN4C(=O)Nc3ccccc3)c2cc1OC | 340 | 0.6 | 650 | 188 | 1 | 386 |  |  |  | clearance [9]: 30 mL/min/kg; half-life [10]: 1.2 h; microsomal CLint [11]: 62 µL/min/mg; Vd [12]: 2.1 L/kg; microsomal CLint [13]: 122 µL/min/mg |
| COc1cc2nccc(Oc3ccc4c(C(=O)Nc5ccc(Cl)cc5)cccc4c3)c2cc1OC |  | 8 |  |  |  |  |  | 1.4 (≈ 2.89 µM) | < 1 |  |
